Measurements: ChEMBL document CHEMBL1275449, “Potent in vitro antifungal activities of naturally occurring acetylenic acids” (Antimicrob Agents Chemother, 2008)
Calls of active or inactive are those of the source. No cut-off for these calls is given here.

Columns and labels:
[1] = system: Trichophyton rubrum; test: Antifungal activity against Trichophyton rubrum ATCC 10218 by CLSI method; type: functional, organism-based
How it was run: (§1)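 Growth scraped from 1- to 6-week-old potato dextrose slants and filtered through Miracloth. Diluted in 5% Alamar blue-RPMI 1640 (MOPS pH 7.0) to 2.7 × 10⁴ CFU/ml. Eleven twofold dilutions in duplicate. Fluorescence at 544 nm excitation/590 nm emission read before and after 35°C, 5 days. IC50 fitted from percent growth. MIC taken as no detectable growth; MFC from clear or blue wells plated on PD agar.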

[2] = system: Trichophyton rubrum; test: Antifungal activity against Trichophyton rubrum ATCC MYA-4438 by CLSI method; type: functional, organism-based; how it was run: as §1
[3] = system: Trichophyton mentagrophytes; test: Antifungal activity against Trichophyton mentagrophytes ATCC MYA-4439 by CLSI method; type: functional, organism-based; how it was run: as §1
[4] = system: Cryptococcus neoformans; test: Antifungal activity against Cryptococcus neoformans ATCC 66031 after 72 hrs by CLSI method; type: functional, organism-based; conditions: ATCC 66031, 72 h
How it was run: (§2)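 SD broth replaced RPMI because growth in RPMI was poor; other CLSI conditions were kept. Inoculum was 1.5 × 10³ CFU/ml from colonies on SD agar, checked by plating. Twofold serial dilutions (11 concentrations) in 20% DMSO-saline were tested in duplicate. OD530 was read before and after incubation at 35°C for 72 h. Percent growth gave IC50; the MIC is the lowest concentration with no detectable growth.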

[5] = system: Pichia kudriavzevii; test: Antifungal activity against Candida krusei ATCC 6258 after 48 hrs by CLSI method; type: functional, organism-based; conditions: ATCC 6258, 48 h
How it was run: (§3)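 Candida inocula came from 24–72-h SD agar colonies suspended in saline. They were diluted by OD630 standard curve into RPMI 1640 (0.2% dextrose, 0.03% glutamine, 0.165 M MOPS, pH 7.0) to 1.5 × 10³ CFU/ml. Compounds were run as 11 twofold dilutions in 20% DMSO-saline, in duplicate, at 35°C for 48 h, with OD530 read before and after. Percent growth at the top concentration, IC50, MIC, and MFC (SD agar plating) were derived.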

[6] = system: Candida albicans; test: Antifungal activity against Candida albicans ATCC 14053 at 178.6 uM after 48 hrs by CLSI method; type: functional, organism-based
[7] = system: Candida albicans; test: Antifungal activity against Candida albicans ATCC 60193 at 178.6 uM after 48 hrs by CLSI method; type: functional, organism-based; how it was run: as §3
[8] = system: Candida albicans; test: Antifungal activity against Candida albicans ATCC 32354 at 178.6 uM after 48 hrs by CLSI method; type: functional, organism-based; how it was run: as §3
[9] = system: Candida albicans; test: Antifungal activity against Candida albicans ATCC 90028 at 178.6 uM after 48 hrs by CLSI method; type: functional, organism-based; how it was run: as §3
[10] = system: Candida albicans; test: Antifungal activity against Candida albicans ATCC 200955 at 178.6 uM after 48 hrs by CLSI method; type: functional, organism-based; how it was run: as §3
[11] = system: Candida albicans; test: Antifungal activity against Fluconazole resistant Candida albicans isolate 1 at 178.6 uM after 48 hrs by CLSI method; type: functional, organism-based
How it was run: (§4)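 Candida in CLSI broth microdilution. Saline colony suspension set to 1.5 × 10³ CFU/ml (final) in MOPS-buffered RPMI 1640, pH 7.0. Test agent given as twofold serial dilutions in 20% DMSO-saline, duplicate wells. 35°C for 48 h. Growth read as OD530 before and after incubation. Percent inhibition scored at the highest test concentration.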

[12] = system: Candida albicans; test: Antifungal activity against Fluconazole resistant Candida albicans isolate 17 at 178.6 uM after 48 hrs by CLSI method; type: functional, organism-based; how it was run: as §4
[13] = system: Nakaseomyces glabratus; test: Antifungal activity against Candida glabrata ATCC 90030 at 178.6 uM after 48 hrs by CLSI method; type: functional, organism-based; how it was run: as §3
[14] = system: Candida parapsilosis; test: Antifungal activity against Candida parapsilosis ATCC 22019 at 178.6 uM after 48 hrs by CLSI method; type: functional, organism-based
How it was run: (§5)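 Yeast suspensions made from 3-5 colonies off 24-72 h SD agar plates in saline. They were diluted by OD630 standard curve in RPMI 1640 (0.2% dextrose, 0.03% glutamine, 0.165 M MOPS, pH 7.0) to 1.5 × 10³ CFU/ml. Twofold dilutions (11 concentrations, 20% DMSO-saline) run in duplicate. OD530 read before and after 35°C, 48 h. Line values are top test concentrations; no-growth endpoints give MIC/MFC.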

[15] = system: SK-MEL; test: Cytotoxicity against human SK-MEL cells up to 32 uM by neutral red method; type: cell-based
How it was run: (§6)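 Neutral red uptake cytotoxicity, top concentration 32 μM.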

[16] = system: KB; test: Cytotoxicity against human KB cells up to 32 uM by neutral red method; type: cell-based; how it was run: as §6
[17] = system: BT-549; test: Cytotoxicity against human BT549 cells up to 32 uM by neutral red method; type: cell-based; how it was run: as §6
[18] = system: SK-OV-3; test: Cytotoxicity against human SKOV3 cells up to 32 uM by neutral red method; type: cell-based; how it was run: as §6
[19] = system: Vero; test: Cytotoxicity against African green monkey Vero cells up to 32 uM by neutral red method; type: cell-based; conditions: chlorocebus sabaeus; how it was run: as §6
[20] = system: LLC-PK1; test: Cytotoxicity against pig LLC-PK1 cells up to 32 uM by neutral red method; type: cell-based, Sus scrofa; how it was run: as §6
[21] = system: Candida tropicalis; test: Antifungal activity against Candida tropicalis ATCC 750 at 178.6 uM after 48 hrs by CLSI method; type: functional, organism-based; how it was run: as §5
[22] = system: Cryptococcus neoformans; test: Antifungal activity against Cryptococcus neoformans ATCC 90113 at 178.6 uM after 72 hrs by CLSI method; type: functional, organism-based; how it was run: as §2
[23] = system: Cryptococcus neoformans; test: Antifungal activity against Cryptococcus neoformans ATCC 66031 at 178.6 uM after 72 hrs by CLSI method; type: functional, organism-based; how it was run: as §2
[24] = system: Aspergillus fumigatus; test: Antifungal activity against Aspergillus fumigatus ATCC 204305 at 178.6 uM after 48 hrs by CLSI method; type: functional, organism-based
[25] = system: Aspergillus fumigatus; test: Antifungal activity against Aspergillus fumigatus ATCC 90906 at 178.6 uM after 48 hrs by CLSI method; type: functional, organism-based
[26] = system: Aspergillus flavus; test: Antifungal activity against Aspergillus flavus ATCC 204304 at 178.6 uM after 48 hrs by CLSI method; type: functional, organism-based
[27] = system: Aspergillus niger; test: Antifungal activity against Aspergillus niger ATCC 16404 at 178.6 uM after 48 hrs by CLSI method; type: functional, organism-based
[28] = system: Trichophyton mentagrophytes; test: Antifungal activity against Trichophyton mentagrophytes ATCC MYA-4439 at 178.6 uM after 5 days by CLSI method; type: functional, organism-based
[29] = system: Trichophyton mentagrophytes; test: Antifungal activity against Trichophyton mentagrophytes ATCC 9533 at 178.6 uM after 5 days by CLSI method; type: functional, organism-based
[30] = system: Trichophyton rubrum; test: Antifungal activity against Trichophyton rubrum ATCC MYA-4438 at 178.6 uM after 5 days by CLSI method; type: functional, organism-based
[31] = system: Trichophyton rubrum; test: Antifungal activity against Trichophyton rubrum ATCC 10218 at 178.6 uM after 5 days by CLSI method; type: functional, organism-based

CCCCCCCCC#CCCCCCCCC(=O)O
IC50 [1]: > 179 µM
IC50 [2]: 80.2 µM
IC50 [3]: > 179 µM
IC50 [4]: > 179 µM
IC50 [5]: > 179 µM
Activity [6]: inactive
Activity [7]: inactive
Activity [8]: inactive
Activity [9]: inactive
Activity [10]: inactive
Activity [11]: inactive
Activity [12]: inactive
Activity [13]: inactive
Activity [14]: inactive
Activity [15]: Non-toxic
Activity [16]: Non-toxic
Activity [17]: Non-toxic
Activity [18]: Non-toxic
Activity [19]: Non-toxic
Activity [20]: Non-toxic
Activity [21]: inactive
Activity [22]: inactive
Activity [23]: inactive
Activity [24]: inactive
Activity [25]: inactive
Activity [26]: inactive
Activity [27]: inactive
Activity [28]: inactive
Activity [29]: inactive
Activity [30]: inactive
Activity [31]: inactive
